From ChEMBL document CHEMBL4371052, “Diarylcarbonates are a new class of deubiquitinating enzyme inhibitor” (Bioorg Med Chem Lett, 2019)
Calls of active or inactive are those of the source.

What was measured:
[1] = target: 26S proteasome (Homo sapiens) (UniProt Q99460+P49721+P20618+P28074+P28062+P28065+P28072+O00487+P25786+P25787+P25788+P25789+P28066+P60900+O14818+Q8TAA3+P40306+A5LHX3+P49720+P28070+Q99436+Q16186+P35998+P62191+P43686+P62333+P17980+P62195+Q13200+O43242+O00232+O00231+Q15008+P51665+Q9UNM6+P55036+P48556+P60896); experiment: Inhibition of 26S proteasome in HEK293T cells expressing GFP-fused Ub G76V mutant assessed as increase in GFP fluorescence; format: cell-based
How it was run: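 HEK 293T cells expressing G76V Ub-GFP, a fusion uncleavable by DUBs that reports ubiquitin-proteasome flux, treated with compound. GFP fluorescence was the read-out, with bortezomib as proteasome-inhibitor reference.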

[2] = target: T1, Ubiquitin carboxyl-terminal hydrolase isozyme L3 (Homo sapiens) (UniProt P15374); experiment: Inhibition of UCHL3 in HEK293T cell lysates at 25 uM using HA-tagged vinyl-sulfone as substrate measured after 2 to 30 mins by Western blot analysis; format: subcellular; conditions: Lysate
T1 sequence (whole entry): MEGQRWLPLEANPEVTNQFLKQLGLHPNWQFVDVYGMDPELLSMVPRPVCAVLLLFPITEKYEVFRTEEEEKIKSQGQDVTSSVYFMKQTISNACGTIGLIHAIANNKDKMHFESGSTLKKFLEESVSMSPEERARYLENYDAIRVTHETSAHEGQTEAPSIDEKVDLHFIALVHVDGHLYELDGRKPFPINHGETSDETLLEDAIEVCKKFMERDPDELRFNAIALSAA
How it was run: (§1)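 HEK 293T lysate (1.5 mg/ml) given compound (25 μM) or DMSO at the same time as HA-Ub-VS (1.5 μM). Aliquots withdrawn over time were run on SDS-PAGE and immunoblotted for HA.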

[3] = target: Ubiquitin carboxyl-terminal hydrolase isozyme L1 (Homo sapiens) (UniProt P09936); experiment: Inhibition of UCHL1 in HEK293T cell lysates assessed as enzyme recovery at 250 uM using HA-tagged vinyl-sulfone as substrate […] followed by 10-fold dilution and subsequent substrate addition measured within 15 mins by Western blot analysis; format: subcellular; conditions: Lysate
Sequence of Ubiquitin carboxyl-terminal hydrolase isozyme L1 (Homo sapiens) (P09936 whole entry, looked up): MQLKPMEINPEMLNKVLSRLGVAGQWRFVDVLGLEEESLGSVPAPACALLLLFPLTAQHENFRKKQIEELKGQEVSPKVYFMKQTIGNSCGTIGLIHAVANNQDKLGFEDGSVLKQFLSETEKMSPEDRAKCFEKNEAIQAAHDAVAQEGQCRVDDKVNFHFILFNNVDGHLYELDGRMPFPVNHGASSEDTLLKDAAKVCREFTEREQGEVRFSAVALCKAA

[4] = target: T2, Ubiquitin carboxyl-terminal hydrolase 8 (Homo sapiens) (UniProt P40818); experiment: Inhibition of USP8 in HEK293T cell lysates at 25 uM using HA-tagged vinyl-sulfone as substrate measured after 2 to 30 mins by Western blot analysis; format: subcellular; conditions: Lysate; how it was run: as §1
T2 sequence (whole entry): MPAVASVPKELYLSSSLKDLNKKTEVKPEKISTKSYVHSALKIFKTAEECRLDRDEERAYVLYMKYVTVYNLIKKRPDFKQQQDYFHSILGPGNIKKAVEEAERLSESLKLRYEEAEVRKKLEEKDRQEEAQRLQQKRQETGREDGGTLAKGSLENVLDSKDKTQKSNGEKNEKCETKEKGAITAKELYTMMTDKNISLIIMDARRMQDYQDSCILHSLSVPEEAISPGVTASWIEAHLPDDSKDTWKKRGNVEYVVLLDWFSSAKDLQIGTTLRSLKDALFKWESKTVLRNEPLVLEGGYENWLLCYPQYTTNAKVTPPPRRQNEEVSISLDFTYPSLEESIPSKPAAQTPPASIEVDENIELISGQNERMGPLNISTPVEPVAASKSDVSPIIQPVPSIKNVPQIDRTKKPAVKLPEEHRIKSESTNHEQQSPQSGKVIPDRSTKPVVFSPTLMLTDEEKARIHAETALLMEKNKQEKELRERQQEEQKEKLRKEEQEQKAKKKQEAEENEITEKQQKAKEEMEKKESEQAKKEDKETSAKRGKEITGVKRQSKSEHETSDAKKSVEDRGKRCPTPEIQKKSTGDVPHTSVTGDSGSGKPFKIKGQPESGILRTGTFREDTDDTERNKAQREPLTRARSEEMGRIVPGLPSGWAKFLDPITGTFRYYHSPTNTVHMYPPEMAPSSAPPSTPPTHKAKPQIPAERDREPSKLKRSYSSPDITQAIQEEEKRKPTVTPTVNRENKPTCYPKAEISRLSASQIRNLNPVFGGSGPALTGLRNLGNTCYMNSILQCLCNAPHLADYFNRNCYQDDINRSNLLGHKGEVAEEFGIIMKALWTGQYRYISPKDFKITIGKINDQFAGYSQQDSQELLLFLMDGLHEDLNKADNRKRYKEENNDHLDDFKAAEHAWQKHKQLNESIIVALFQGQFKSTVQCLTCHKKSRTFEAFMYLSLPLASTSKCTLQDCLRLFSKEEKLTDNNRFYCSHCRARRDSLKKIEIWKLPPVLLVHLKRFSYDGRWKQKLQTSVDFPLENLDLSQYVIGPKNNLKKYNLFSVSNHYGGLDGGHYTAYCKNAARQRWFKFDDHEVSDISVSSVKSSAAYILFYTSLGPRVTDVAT

[5] = target: Ubiquitin carboxyl-terminal hydrolase isozyme L5 (Homo sapiens) (UniProt Q9Y5K5); experiment: Inhibition of UCHL5 in HEK293T cell lysates assessed as enzyme recovery at 250 uM using HA-tagged vinyl-sulfone as substrate preincubated for 40 mins followed by 10-fold dilution and subsequent substrate addition measured within 15 mins by Western blot analysis; format: subcellular; conditions: Lysate
Sequence of Ubiquitin carboxyl-terminal hydrolase isozyme L5 (Homo sapiens) (Q9Y5K5 whole entry): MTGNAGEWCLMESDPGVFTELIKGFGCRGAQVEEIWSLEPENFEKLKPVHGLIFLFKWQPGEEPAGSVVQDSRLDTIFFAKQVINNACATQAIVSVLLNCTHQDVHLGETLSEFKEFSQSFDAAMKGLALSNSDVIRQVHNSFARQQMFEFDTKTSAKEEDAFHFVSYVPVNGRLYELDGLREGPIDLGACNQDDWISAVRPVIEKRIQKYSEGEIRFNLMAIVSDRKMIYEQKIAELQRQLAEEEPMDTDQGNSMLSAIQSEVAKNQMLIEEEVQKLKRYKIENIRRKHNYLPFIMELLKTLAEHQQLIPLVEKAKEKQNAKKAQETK

[6] = target: T1, Ubiquitin carboxyl-terminal hydrolase isozyme L3 (Homo sapiens); experiment: Inhibition of UCHL3 in HEK293T cell lysates assessed as enzyme recovery at 250 uM using HA-tagged vinyl-sulfone as substrate […] followed by 10-fold dilution and subsequent substrate addition measured within 15 mins by Western blot analysis; format: subcellular; conditions: Lysate
[7] = target: Ubiquitin carboxyl-terminal hydrolase isozyme L1 (Homo sapiens) (UniProt P09936); experiment: Inhibition of UCHL1 in HEK293T cell lysates at 25 uM using HA-tagged vinyl-sulfone as substrate preincubated for 19 to 60 mins followed by substrate addition and measured after 19 to 25 mins by Western blot analysis; format: subcellular; conditions: Lysate
[8] = target: Ubiquitin carboxyl-terminal hydrolase 9X (Homo sapiens) (UniProt Q93008); experiment: Inhibition of USP9x in human K562 cells assessed as decrease in Bcr-Abl expression at 50 uM measured after 4 hrs in presence of proteasome inhibitor bortezomib by Western blot analysis; format: cell-based
Sequence of Ubiquitin carboxyl-terminal hydrolase 9X (Homo sapiens) (Q93008 whole entry): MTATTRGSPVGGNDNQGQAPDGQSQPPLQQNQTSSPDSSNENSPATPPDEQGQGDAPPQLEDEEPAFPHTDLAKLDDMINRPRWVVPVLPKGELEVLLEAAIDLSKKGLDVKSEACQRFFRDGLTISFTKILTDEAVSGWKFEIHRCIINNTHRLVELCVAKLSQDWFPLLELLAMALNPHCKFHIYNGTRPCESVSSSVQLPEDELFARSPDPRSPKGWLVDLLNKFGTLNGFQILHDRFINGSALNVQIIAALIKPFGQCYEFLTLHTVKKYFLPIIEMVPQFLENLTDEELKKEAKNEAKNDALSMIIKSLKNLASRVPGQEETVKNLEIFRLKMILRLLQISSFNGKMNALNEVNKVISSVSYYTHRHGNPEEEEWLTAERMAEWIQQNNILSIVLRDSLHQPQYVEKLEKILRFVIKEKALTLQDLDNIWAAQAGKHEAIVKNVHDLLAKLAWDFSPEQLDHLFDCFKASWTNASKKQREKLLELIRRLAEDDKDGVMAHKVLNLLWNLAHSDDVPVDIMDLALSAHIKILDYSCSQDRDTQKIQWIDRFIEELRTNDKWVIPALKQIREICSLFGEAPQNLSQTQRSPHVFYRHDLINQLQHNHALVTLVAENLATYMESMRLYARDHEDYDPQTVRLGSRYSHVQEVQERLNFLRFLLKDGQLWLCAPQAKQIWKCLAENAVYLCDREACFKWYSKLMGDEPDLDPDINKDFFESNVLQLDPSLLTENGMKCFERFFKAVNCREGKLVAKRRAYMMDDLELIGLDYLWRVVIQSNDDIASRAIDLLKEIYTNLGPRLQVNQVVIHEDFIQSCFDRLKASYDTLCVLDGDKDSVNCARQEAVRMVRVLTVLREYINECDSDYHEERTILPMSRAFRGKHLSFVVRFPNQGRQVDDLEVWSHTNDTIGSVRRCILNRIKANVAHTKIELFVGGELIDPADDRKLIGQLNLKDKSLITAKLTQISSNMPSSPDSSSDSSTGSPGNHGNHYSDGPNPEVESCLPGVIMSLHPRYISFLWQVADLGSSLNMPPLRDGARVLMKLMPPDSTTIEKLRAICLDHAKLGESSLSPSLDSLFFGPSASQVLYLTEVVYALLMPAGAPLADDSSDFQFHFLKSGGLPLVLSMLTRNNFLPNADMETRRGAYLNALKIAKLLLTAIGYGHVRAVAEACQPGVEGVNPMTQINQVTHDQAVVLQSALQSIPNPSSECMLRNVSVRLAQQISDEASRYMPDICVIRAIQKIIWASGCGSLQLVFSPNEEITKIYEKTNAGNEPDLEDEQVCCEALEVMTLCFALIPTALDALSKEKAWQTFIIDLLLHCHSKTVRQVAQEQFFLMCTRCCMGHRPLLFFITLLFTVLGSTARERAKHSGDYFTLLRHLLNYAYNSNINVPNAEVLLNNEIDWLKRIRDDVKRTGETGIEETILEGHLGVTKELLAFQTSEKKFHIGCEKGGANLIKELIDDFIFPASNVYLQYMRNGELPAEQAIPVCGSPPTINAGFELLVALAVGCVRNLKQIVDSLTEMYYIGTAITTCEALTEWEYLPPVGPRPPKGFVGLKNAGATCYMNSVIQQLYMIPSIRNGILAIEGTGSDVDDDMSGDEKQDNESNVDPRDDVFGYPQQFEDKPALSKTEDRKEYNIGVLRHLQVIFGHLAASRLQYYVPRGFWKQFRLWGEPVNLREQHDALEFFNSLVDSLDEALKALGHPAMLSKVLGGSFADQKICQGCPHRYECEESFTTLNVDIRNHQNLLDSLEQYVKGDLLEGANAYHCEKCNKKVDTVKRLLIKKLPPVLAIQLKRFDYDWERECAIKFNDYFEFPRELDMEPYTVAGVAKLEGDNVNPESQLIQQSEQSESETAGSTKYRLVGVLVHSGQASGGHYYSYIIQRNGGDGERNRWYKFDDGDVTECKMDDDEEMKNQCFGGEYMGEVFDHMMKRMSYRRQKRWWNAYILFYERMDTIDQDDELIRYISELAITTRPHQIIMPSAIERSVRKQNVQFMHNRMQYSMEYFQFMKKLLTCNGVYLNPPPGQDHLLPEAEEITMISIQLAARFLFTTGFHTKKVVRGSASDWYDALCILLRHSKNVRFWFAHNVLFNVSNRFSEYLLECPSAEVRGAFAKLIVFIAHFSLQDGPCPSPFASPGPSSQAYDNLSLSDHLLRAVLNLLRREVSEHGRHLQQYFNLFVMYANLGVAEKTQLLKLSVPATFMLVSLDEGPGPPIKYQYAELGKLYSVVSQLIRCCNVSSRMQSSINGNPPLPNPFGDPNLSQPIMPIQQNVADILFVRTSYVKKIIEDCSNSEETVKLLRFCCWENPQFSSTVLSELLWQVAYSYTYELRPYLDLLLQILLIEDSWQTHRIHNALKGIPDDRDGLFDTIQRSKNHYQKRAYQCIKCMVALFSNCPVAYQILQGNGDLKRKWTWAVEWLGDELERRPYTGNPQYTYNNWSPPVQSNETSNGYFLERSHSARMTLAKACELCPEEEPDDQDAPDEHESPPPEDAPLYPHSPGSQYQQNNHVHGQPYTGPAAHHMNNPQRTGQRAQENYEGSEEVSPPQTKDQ
How it was run: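 K562 cells treated with 50 μM compound with or without bortezomib (6 μM) for 4 h. Lysates were sonicated in SDS, and Bcr-Abl was measured by anti-Abl immunoblot with quantitation.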

[9] = target: Ubiquitin carboxyl-terminal hydrolase 28 (Homo sapiens) (UniProt Q96RU2); experiment: Inhibition of USP28 in HEK293T cell lysates at 25 uM using HA-tagged vinyl-sulfone as substrate preincubated for 19 to 60 mins followed by substrate addition and measured after 19 to 25 mins by Western blot analysis; format: subcellular; conditions: Lysate
Sequence of Ubiquitin carboxyl-terminal hydrolase 28 (Homo sapiens) (Q96RU2 whole entry): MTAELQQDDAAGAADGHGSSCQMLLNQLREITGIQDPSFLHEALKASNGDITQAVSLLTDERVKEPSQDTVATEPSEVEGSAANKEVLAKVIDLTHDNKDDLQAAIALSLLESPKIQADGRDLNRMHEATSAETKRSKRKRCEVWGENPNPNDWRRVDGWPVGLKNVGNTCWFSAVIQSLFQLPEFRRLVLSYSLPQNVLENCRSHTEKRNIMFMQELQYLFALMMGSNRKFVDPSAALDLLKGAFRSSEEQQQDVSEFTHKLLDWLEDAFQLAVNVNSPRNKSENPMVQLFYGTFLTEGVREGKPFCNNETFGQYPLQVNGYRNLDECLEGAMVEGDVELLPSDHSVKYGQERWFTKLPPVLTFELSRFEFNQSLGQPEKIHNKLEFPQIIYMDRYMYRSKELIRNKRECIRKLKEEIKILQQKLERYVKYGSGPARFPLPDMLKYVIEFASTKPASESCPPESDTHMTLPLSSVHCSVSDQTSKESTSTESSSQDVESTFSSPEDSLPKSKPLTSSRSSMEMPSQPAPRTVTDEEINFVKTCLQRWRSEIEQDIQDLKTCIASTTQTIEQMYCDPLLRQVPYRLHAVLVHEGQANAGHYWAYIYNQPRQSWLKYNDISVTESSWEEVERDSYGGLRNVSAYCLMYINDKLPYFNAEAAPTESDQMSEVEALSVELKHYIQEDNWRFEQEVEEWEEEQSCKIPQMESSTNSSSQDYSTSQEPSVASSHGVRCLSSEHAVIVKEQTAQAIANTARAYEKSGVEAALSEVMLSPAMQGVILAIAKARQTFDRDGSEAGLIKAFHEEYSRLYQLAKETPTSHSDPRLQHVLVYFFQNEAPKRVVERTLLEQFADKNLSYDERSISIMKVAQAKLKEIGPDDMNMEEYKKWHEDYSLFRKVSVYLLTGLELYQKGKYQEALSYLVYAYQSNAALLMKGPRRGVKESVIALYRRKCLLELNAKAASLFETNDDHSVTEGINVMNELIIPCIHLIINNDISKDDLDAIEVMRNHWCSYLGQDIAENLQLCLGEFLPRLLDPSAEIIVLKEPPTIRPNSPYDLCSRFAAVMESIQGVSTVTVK

[10] = target: Ubiquitin carboxyl-terminal hydrolase isozyme L5 (Homo sapiens) (UniProt Q9Y5K5); experiment: Inhibition of UCHL5 in HEK293T cell lysates at 25 uM using HA-tagged vinyl-sulfone as substrate measured after 2 to 30 mins by Western blot analysis; format: subcellular; conditions: Lysate; how it was run: as §1
[11] = target: Pancreatic elastase (Sus scrofa) (UniProt P08419+P00772); experiment: Inhibition of porcine pancreatic elastase; format: protein assay
[12] = target: T2, Ubiquitin carboxyl-terminal hydrolase 8 (Homo sapiens); experiment: Inhibition of USP8 in HEK293T cell lysates assessed as enzyme recovery at 250 uM using HA-tagged vinyl-sulfone as substrate preincubated for 40 mins followed by 10-fold dilution and subsequent substrate addition measured up to 2 hrs by Western blot analysis; format: subcellular; conditions: Lysate

Measured: inhibition

NCc1ccc(OC(=O)Oc2ccc3ccccc3c2)cc1
active: [3] | [5] | [6] | [8] | [9]
inactive: all other assays above
